# Test results from the EternaBench riboswitch data.
# Test system: MS2 coat protein
# Assay: apparent Kd, MS2 coat protein; higher = weaker binding; RNA-MaP array; theophylline 2 mM where present
# Procedure, shortened: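 Each design was made on Illumina sequencing-chip clusters by stalled E. coli RNA polymerase and titrated with SNAP-549-labelled MS2 coat protein from 0.7 or 1.5 nM, doubling to 3 µM, in the absence and then the presence of constant ligand. The buffer was 100 mM Tris-HCl pH 7.5, 80 mM KCl, 4 mM MgCl2, BSA, DTT, yeast tRNA and Tween-20. The apparent Kd is the median of filtered per-cluster fits of binding curves, with green signal normalised to red-channel RNA signal and control-cluster median Fmax.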
# [1] = designed as: ON switch for theophylline, no ligand
# [2] = ligand present: theophylline, designed as: ON switch for theophylline
# [3] = designed as: OFF switch for theophylline, no ligand
# [4] = ligand present: theophylline, designed as: OFF switch for theophylline
Sequence,apparent Kd [1] [nM],apparent Kd [2] [nM],apparent Kd [3] [nM],apparent Kd [4] [nM]
ACAUGAGGAUCACCCAUGUCACGGCACGAUACCAGCUGAUGCGGUGGCCCUUGGCAGCGUGACGUUUGGUCCCGCGGAUGACGGG,40.8,16.8,,
UAACAUGAGGAUCACCCAUGUAUAGUCGAUACCAGCUCUGUCUAGAGCCCUUGGCAGCGACACUGGUAUCCAUGGGUGUGGAUAC,108,56.1,,
ACACAUGAGGAUCACCCAUGUUGCAUAGAUACCAGAUAACGUGAGAUCCCUUGGCAGCUAACUGCAUGAACUUGACAUGCAUCAU,42.4,136,,
UUAGAUAUGACAGAUACCAGCGUGUUGUAGAACAUGAGGAUCACCCAUGUAGUGAUCGUGCGCCCUUGGCAGCUGGUAUGUUUGG,280,881,,
GGGAAAGAAUGUGAUACCAGAGAACCGGUCUCCAUCAAUAUACAUGAGGAUCACCCAUGUCUCCCUUGGCAGCACCAUCAUCAAA,,,23.1,75.8
AUAAAUAAAACCGAUACCAGCCUUAUACAUGAGGAUCACCCAUGUUAUGCUUCCUUUUUUGGCCCUUGGCAGCGGAAAUGGGUAA,83.3,40.8,,
GUCCUAGCGAUCGCUCGCUAGGACGCGGAUACCAGCGAGGUCCAUCGCCCUUGGCAGCCGAACAUGAGGAUCACCCAUGUCGGUA,9.59,14.9,,
UCGUGUGUUUCGGAUACCAGUGAAAUCGAUACAUGAGGAUCACCCAUGUGAGAGGAUGUACACCCUUGGCAGCUGGCUGUAGCGG,47.9,39.7,,
UCUUGAGUUUCGGAUACCAGUGUUGUCGAUACAUGAGGAUCACCCAUGUUAGAGGAUGUACACCCUUGGCAGCCGGCUGUGGCGG,20.7,13,,
UGUAACAUGAGGAUCACCCAUGUAAGUGAUACCAGAUAAGUAGUAGUCCCUUGGCAGCAUAUUGGGCGAGUGUAUAGUCUAUACG,50.4,61.1,,
UGUAACAUGAGGAUCACCCAUGUGCACGAUACCAGCUUAUUGGUAGGCCCUUGGCAGCGUAUUCGGAAGAUGUAUAAUAUAUAUC,13.4,13.3,,
ACAUGAAGAACAGCGGUGGGCGCGCUCGAUACCAGUAUUUUAAACUACCCUUGGCAGCGACAUGAGGAUCACCCAUGUGAGAUGA,,,18.2,35.7
AGCGACAUGCGUGAUACCAGCUACAUGAGGAUCACCCAUGUACGUCAGUAAUGACUGUGUAGCCCUUGGCAGCAUAAUGCAUGUC,,,34.4,67.2
ACAUGAGGAUCACCCAUGUUCCUCGCCGAUACCAGUGAAGAAUUACGCCCUUGGCAGCGGAAAGAGUGUUUUGGAGAUGAGGUAC,,,72.6,108
AAGGUGAUCCUCGAUACCAGCUCAACAUGAGGAUCACCCAUGUAAGCCUGGAAACAGGCGAGCCCUUGGCAGCGAGUUACAUCAA,62.1,17.8,,
GCUGUAAGUGCAGAUACCAGCAUGUUAUAUUUCUAAUGACAUGAGGAUCACCCAUGUAAAUGCCCUUGGCAGCUGCACUUACAGC,18.9,18.8,,
GCACGACAUGAGGAUCACCCAUGUGCAGAUACCAGUAGGAUAUCCUACCCUUGGCAGCUGAGUGGAUCCGGAGGACCAUGGGUAA,38,82.6,,
AGCGACAUGCAUGAUACCAGCUACAUGAGGAUCACCCAUGUACGUCAGUAAUGACUGUGUAGCCCUUGGCAGCAUAAAGCAUGUC,,,28.8,56.7
AAGGUGAUCCCAGAUACCAGCCUAACAUGAGGAUCACCCAUGUUUGGGACGAAAGUCCCAGGCCCUUGGCAGCUGGGUUGCCAAG,225,30.3,,
UAUAUUGUGAUGGAUACCAGCAGAGAAAACGUUUAUCCUAACAUGAGGAUCACCCAUGUAUGCCCUUGGCAGCUGUUGUGGUAUA,,,,44.4
AUCGUACCUCAUGAUACCAGCAUGUGAUCAUAACAUGAGGAUCACCCAUGUAAUCAGUGAUGCCCUUGGCAGCGUAGUCGAUACA,136,63,,
UUCAAAGGGAACGGUGCUGGUGACAGAGAUACCAGCGCGGUAACGCGCCCUUGGCAGCUCAGAACAUGAGGAUCACCCAUGUAAU,,,13.6,50.2
AGAAUACAUGUUUUAAUACGGAAAACUGAUACCAGUGUAUCUAUUCACCCUUGGCAGCAGAGACAUGAGGAUCACCCAUGUAUUA,41.3,28.6,,
AUUUACAUGGUCAUAUAUAUAUCGUCAGAUACCAGACUAGAUAUUGUCCCUUGGCAGCUGUUACAUGAGGAUCACCCAUGUUAUA,,,230,131
AACUGGGUUCGUGAUACCAGCUCACACAUGAGGAUCACCCAUGUAGUGGGUAAAAUGUGGAGCCCUUGGCAGCACUGUGACCACG,,,13.2,60.7
GAUAGUUGAUGGGAUACCAGCGUGCACAUGAGGAUCACCCAUGUGGUUCGUGUACGACGGCGCCCUUGGCAGCCCAUAUUGUGUA,151,18.9,,
